Like-named read-outs stand apart in the source and are kept apart here.
Key:
cAMP in L23 neurons = experiment: In vivo 2pFLIM of cAMP responses to enforced running in L23 neurons; design: species or system mouse; conditions: intraperitoneal injection; cAMPFIRE-L
Outline: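 cAMPFIRE-L was expressed in L2/3 somatosensory pyramidal neurons by in utero electroporation of C57BL/6 embryos at E15.5. Plasmid (~2–3 μg/μL, 1 μL) went into the lateral ventricle, followed by five 100-ms pulses at 35 V, 1 Hz. A cranial window was fitted at P30–60 with two weeks' recovery. Awake head-fixed mice on a treadmill (rotary-encoder velocity) were imaged by 2pFLIM of running-evoked responses before and after i.p. drug.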

[1] = tested on: cAMP in L23 pyramidal neurons; experiment: In vivo 2pFLIM of tonic cAMP in L23 pyramidal neurons of awake head-fixed mice; design: species or system mouse; conditions: for effect on cAMP in neuronal dendrites / effect on cAMP in neuronal somas: intraperitoneal, yohimbine 5 mg/kg, propranolol 25 mg/kg
Outline: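 Awake, head-fixed mice carried cAMPFIRE-L in L2/3 somatosensory neurons, introduced by in utero electroporation at E15.5, and were imaged by 2pFLIM through a cranial window fitted at P30–60. Isoflurane (1.5%) was given by nose cone; other drugs were given i.p., including morphine at 25 mg/kg. Lifetime was taken as mean photon emission time from soma and dendrite ROIs. Data are mean ± s.e.m.; paired two-tailed t-test.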

cAMP [2] = experiment: 2pFLIM response to norepinephrine in CA1 neurons in cultured hippocampal slices; assay type: cell-based, rat
Outline: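 Rat hippocampal slices (400 μm, P6–7 pups of both sexes) were cultured at 35°C in 5% CO2 and imaged 2–3 days after transfection in carbogen-gassed aCSF with 4 mM CaCl2 and 4 mM MgCl2. CA1 neurons expressing cAMPFIRE-M received 0.1 μM norepinephrine with or without 1 μM propranolol, followed by wash. cAMPFIRE-L and its R279E mutant received 1 μM norepinephrine. Data are mean ± s.e.m. over cells.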

cAMP [3] = assay type: cell-based, human; conditions: propranolol 1 μM; HEK cells
Outline: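 HEK-293 cells were grown in MEM with 10% FBS at 37°C in 5% CO2, plated on poly-D-lysine coverslips and transfected by Lipofectamine-2000 (0.5–3 μg plasmid per dish). Cells were given norepinephrine, then 25 μM forskolin plus 50 μM IBMX. CFP/YFP ratios were computed after per-channel background subtraction and normalized to the forskolin/IBMX response. Concentration-response curves were fitted with the Hill equation.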

Row | Structure (SMILES) | effect on negative cAMP responses to enforced running (cAMP in L23 neurons) | effect on positive cAMP responses to enforced running (cAMP in L23 neurons) | effect on cAMP in neuronal dendrites ([1]; cAMPFIRE-L) | effect on cAMP in neuronal somas ([1]; cAMPFIRE-L) | time to plateau of cAMP decrease post administration ([1]; morphine 25 mg/kg) | effect on cAMP activity in L23 neurons ([1]; morphine 25 mg/kg, cAMPFIRE-L) | effect on sensor response to norepinephrine (cAMP [2]) | effect on sensor response to norepinephrine (cAMP [3]) | effect on cAMP levels in neuronal somas ([1]; 1.5% inhaled, measured using cAMPFIRE-L)
1 | COC(=O)[C@@H]1[C@H]2C[C@H]3c4[nH]c5ccccc5c4CCN3C[C@@H]2CC[C@@H]1O [yohimbine] | significantly attenuated | increased | increased | little effect |  |  |  |  | 
2 | CN1CC[C@]23c4c5ccc(O)c4O[C@H]2[C@@H](O)C=C[C@H]3[C@H]1C5 [Morphine, morphine] |  |  |  |  | ~ 40 minutes | decreased |  |  | 
3 | CC(C)NCC(O)COc1cccc2ccccc12 (stereo not shown) [propranolol] | reduced | did not affect | decreased | decreased |  |  | blocked | blocked | 
4 | FC(F)OC(Cl)C(F)(F)F (stereo not shown) [Isoflurane, isoflurane] |  |  |  |  |  |  |  |  | significantly reduced
